High-throughput results from PubChem BioAssay.
In the library only some 2.5% were active in any assay of this set; here they are far more common.
EP2 mod: modulators of human EP2 prostaglandin E2 receptor; 260,000 compounds, 0.83% hits; AID 940; EP2-expressing cells, cAMP HTRF FRET, PGE2 co-stimulation; P43116; induction, % at 25 µM;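 active = compounds whose cAMP rise, as percent of the full-agonist control response, exceeds 60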;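 also: rat C6 glioma line stably carrying human EP2 under a CMV promoter; the protocol text gives 20 µM as final concentration; 100% = response of wells given 1 µM PGE2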
Target sequence (P43116 whole entry, looked up): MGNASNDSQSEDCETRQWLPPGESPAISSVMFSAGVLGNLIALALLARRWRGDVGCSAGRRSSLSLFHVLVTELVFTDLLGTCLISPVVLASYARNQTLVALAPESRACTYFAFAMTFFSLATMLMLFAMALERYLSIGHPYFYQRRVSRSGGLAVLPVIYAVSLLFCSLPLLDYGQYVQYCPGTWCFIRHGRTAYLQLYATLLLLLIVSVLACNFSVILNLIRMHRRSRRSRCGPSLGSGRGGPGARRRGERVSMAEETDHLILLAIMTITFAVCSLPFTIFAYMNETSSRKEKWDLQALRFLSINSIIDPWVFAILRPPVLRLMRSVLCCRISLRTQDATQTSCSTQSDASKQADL
PGE2 EP2 inh: blocks the human prostaglandin E2 receptor EP2; C6 glioma cells expressing human EP2, cAMP TR-FRET; cells stimulated with saturating PGE2; 260,000 compounds, 0.52% hits; P43116; inhibition, % at 25 µM;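 active = percent inhibition above 40 after rounding to a whole number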;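 also: rat C6 glioma host cells with rolipram phosphodiesterase inhibitor present; the protocol text gives 20 µM as final concentration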
PfGluPho inh: PfG6PD (Plasmodium falciparum) enzyme inhibition | PfGluPho enzyme, NADPH resazurin-diaphorase fluorescence | inhibition, % at 20 µM | 350,000 compounds, 0.78% hits;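 active = inhibition reaching at least a set limit at 20 µM in the primary screen, cut at about 59% in these data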;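 also: 0% = DMSO wells with substrate and 100% = DMSO wells lacking glucose-6-phosphate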
HKDC1 inhibitor: blocks human hexokinase HKDC1 activity; Q2TB90; recombinant HKDC1, G6PDH/diaphorase resazurin coupled fluorescence; inhibition, % at 20 µM; 340,000 compounds, 0.16% hits; AID 493160;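 active = inhibition above about 35% when tested at 20 µM, limit read from the data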;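 also: plate controls were DMSO wells with enzyme for no effect and DMSO wells lacking enzyme for full effect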
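Material: recombinant HKDC1 hexokinase; Amount: HKDC1 at 5 µg/mL; Medium: Tris pH 8.0 buffer with MgCl2, Tween-20, BSA, BME; Schedule: 90 min reaction incubation at room temperature, dark; Technique: coupled resazurin fluorescence, excitation 525 nm, emission 613 nm.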
PHOSPHO1 inh: PHOSPHO1 (human) inhibition; recombinant PHOSPHO1, absorbance phosphatase assay; inhibition, % at 13.3 µM; 290,000 compounds, 1.1% hits; in the data active = inhibition above about 60%
Target sequence (Q8TCT1 whole entry, looked up): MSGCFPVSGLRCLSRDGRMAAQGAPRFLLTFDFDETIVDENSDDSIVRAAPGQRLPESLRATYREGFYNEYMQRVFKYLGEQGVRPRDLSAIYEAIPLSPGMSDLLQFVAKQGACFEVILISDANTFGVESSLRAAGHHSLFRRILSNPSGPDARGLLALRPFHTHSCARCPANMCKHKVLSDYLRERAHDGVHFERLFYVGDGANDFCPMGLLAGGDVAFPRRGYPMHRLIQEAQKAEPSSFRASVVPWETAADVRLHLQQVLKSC
TbHK1 inh: blocks Trypanosoma brucei hexokinase 1 activity. recombinant TbHK1, G6PDH-coupled NADH A340. inhibition, % at 10 µM. 220,000 compounds, 0.11% hits. AID 1430;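 active = inhibition of 50% or more in the single-dose primary screen; inactive = inhibition below 50%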
An asterisk follows results filed as active; . = no result shown; ! = not active in a repeat.

SMILES	EP2 mod	PGE2 EP2 inh	PfGluPho inh	HKDC1 inhibitor	PHOSPHO1 inh	TbHK1 inh
N#CC(=C1C=CC(=NO)C(Cl)=C1)c1ccc(Cl)cc1	.	.	31	14	.	.
CCc1c(C)sc2nc(C)nc(SCC(=O)Nc3ccccc3OC)c12	66*	9	.	.	.	.
CCOc1ccc(NC(=O)NCc2ccco2)cc1	14	4	1	-17	67*	-11
CCOC(=O)c1csc(N)c1-c1ccc([N+](=O)[O-])cc1	63*	8	41	3	22	-10
Cc1cccc(C2NC(=O)c3c(sc(C)c3C)N2)c1O (stereo not drawn)	15	22	14	-5	41	-4
O=C(Nc1nc2c(s1)C(=O)NCCC2)c1ccccc1Cl	-5	9	.	.	.	.
Cc1ccc2cc(C#N)c(NCCNC(=S)NCCCN(C)C)nc2c1C	-50	3	9	3	64*	9
COc1ccc(OC)c(NC(=O)CSc2nc(C3CCCCC3)nc3ccccc23)c1	61*	13	.	.	.	.
COC(=O)c1[nH]c2ccccc2c1NC(=O)CN1CCCCCC1	1	11	8	0	65*	1
C[N+](C)(C)c1nc(N)nc2c1ncn2[C@H]1O[C@@H](CO)[C@H](O)[C@H]1O	-3	45*	.	.	.	.
CC1([N+](=O)[O-])CN(CCC(=O)O)CN(CCC(=O)O)C1	24	6	.	.	.	.
O=[N+]([O-])c1cc2oc3c(c2c(C=NCc2ccccc2)c1O)CCCC3	22	48*	22	7	-2	19
Cc1nn(Cc2n[nH]c(=S)n2Cc2ccccc2)c(C)c1Cl	9	6	35	-4	99*	2
CCCNS(=O)(=O)c1ccc(OCC(=O)NCc2ccncc2)cc1	-16	7	.	.	.	.
NC(=O)c1c(NC(=O)CSc2nnc(-c3ccco3)n2-c2ccccc2)sc2c1CCC2	-21	12	7	3	82*	-3
COc1ccc(-n2c(-c3cnccn3)n[nH]c2=S)cc1	38	4	29	-11	94*	-21
Nc1ccc(-c2nc3ccc(-c4nc5ccccc5o4)cc3[nH]2)cc1	-37	73*	2	4	11	-55
c1coc(Cn2c(SCc3nc4ccccc4[nH]3)nnc2-c2cnccn2)c1	-21	10	29	-1	90*	5
COc1cc(NC(=O)c2cc(-c3ccc(Cl)cc3Cl)on2)cc(OC)c1OC	6	12	.	.	.	.
CC(C)(C)c1ccc(O)c(CN(Cc2cc(C(C)(C)C)ccc2O)c2ccccc2)c1	5	55*	.	.	.	.
COc1ccc2[nH]c(CN3CCc4c(nc(N5CCCC(C)C5)[nH]c4=O)C3)c(C)c2c1 (stereo not drawn)	17	.	.	.	.	.
COc1ccccc1NCC(=O)N/N=C/c1c(O)ccc2ccccc12	.	.	-28	8	-38	.
Cn1c(=O)c2[nH]c(CCCCc3nc4ccccc4[nH]3)nc2n(C)c1=O	-1	41*	2	-4	.	.
Cc1cc(NC(=O)CCSc2ccc(Cl)cc2)no1	-11	11	4	-13	62*	7
O=C(O)c1ccccc1C(=O)O	.	.	-16	1	.	.
SMILES	EP2 mod	PGE2 EP2 inh	PfGluPho inh	HKDC1 inhibitor	PHOSPHO1 inh	TbHK1 inh
Cc1cc(C)n(Cc2n[nH]c(=S)n2Cc2ccccc2)n1	-2	-3	9	-11	90*	-2
Cc1ccc(NC(=S)NNC(=O)c2c([N+](=O)[O-])c(C)nn2C)cc1	25	3	-7	-2	76*	-9
CCOc1ccc2nc3sc(C(=O)OC)c(N)c3cc2c1	-18	6	.	.	.	.
O=C(O)CNC(=O)[C@H]1NC(C(F)(F)F)(C(F)(F)F)OC1(C(F)(F)F)C(F)(F)F	25	42*	.	.	.	.
O=c1[nH]c(CN2CCc3ccccc32)nc2scc(-c3cccs3)c12	6	24	0	10	64*	-4
CCOC(=O)CSC1=NC(=O)/C(=C\c2ccc(OC(C)=O)cc2)S1	-40	53*	33	0	48	-21
Cc1nn(CC(=O)N2CCN(Cc3ccccc3)CC2)c(=O)c2cc3ccsc3n12	6	.	.	.	.	.
Cn1c(=O)c2[nH]c(CCS)nc2n(C)c1=O	28	13	.	.	.	.
COc1ccccc1C1(O)CCN(CCNC(=O)c2ccc3c(c2)OCO3)CC1	-48	7	.	.	.	.
CCCCN=C1NN=C(c2ccc3c(c2)OCCO3)CS1	-25	5	28	-27	19	-5
Nn1c(SCC(=O)Nc2ccccc2F)nnc1-c1cccnc1	6	5	24	-11	69*	-7
Cc1cccc2cc(C(c3nnnn3Cc3ccc(F)cc3)N3CCCCCC3)c(=O)[nH]c12 (stereo not drawn)	67*	22	.	.	.	.
COc1cc(CN2CCC(O)(c3ccccc3)C2)ccc1OCc1c(C)noc1C (stereo not drawn)	-51	7	.	.	.	.
CCn1c(CSc2nc(C)cc(C)n2)nnc1SCC(=O)Nc1ccc(Br)cc1	5	11	.	.	.	.
CC(=NNC(=S)N1CC2CCC(CC2)C1)c1ccccn1	.	.	22	.	.	.
CC(=O)c1ccc(N(C(=O)Cc2cccs2)C(C(=O)NC2CCCCC2)c2cccn2C)cc1 (stereo not drawn)	10	10	.	.	.	.
CCOC(=O)c1ccc(NC(=O)CN2CCC(c3nc4ccc(Cl)cc4[nH]3)CC2)cc1	-69	4	.	.	.	.
COc1ccc(S(=O)(=O)N2c3ccccc3OCC2C(C)(C)C)cc1 (stereo not drawn)	62*	4	5	-13	3	-6
S=c1[nH]cc(-c2ccccc2)[nH]1	-25	6	21	-9	-25	-6
O=C(CCN1C(=O)/C(=C/c2cccs2)SC1=S)NC1CCCC1	-28	11	.	.	.	.
S=c1nc(-c2ccccc2)n(Cc2cccnc2)c2c1CCCC2	19	12	12	-3	12	-90
CC(C)Cc1nc2sc3c(NCc4ccco4)ncnc3c2c2c1COC(C)(C)C2	42	8	1	-2	24	-23
N#C/C(=C\c1ccc(N2CCOCC2)o1)c1nc2ccccc2[nH]1	-34	42*	38	9	16	-5
CCOC(=O)c1c(C)n(C2CCCCC2)c2ccc(OCC(N)=O)cc12	54	9	.	.	.	.
CCc1nn(CC(=O)NCCc2ccc(C)cc2)c(=O)c2cc3ccsc3n12	-36	.	.	.	.	.
CC(=O)N1N=C(c2ccc(C)cc2)OC1c1cccnc1 (stereo not drawn)	10	8	-12	3	61*	-2
CS(=O)(=O)N(CC(=O)Nc1ccc2c(c1)OCCO2)c1cccc(Cl)c1	-22	13	.	.	.	.
CCOC(=O)Cn1nnnc1CN(Cc1ccccc1Cl)Cc1cc2cc(C)cc(C)c2[nH]c1=O	49	10	.	.	.	.
